Bioassay records: PubChem, several laboratories
Neddylation inh = blocks human cullin neddylation; P61081+Q13564; TR-FRET cullin neddylation, biochemical; calls only at 25 µM; hit rate 0.58% among 360,000; AID 651699; in the data active = inhibition above about 36%
proKLK7 act = proKLK7 (human) activation, primary screen. P49862. purified proKLK7, EDANS-DABCYL substrate fluorescence; 100% is mature enzyme control, 0% vehicle. activation, % at 7 µM. hit rate 0.9% among 370,000;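 active = activation above the mean of all tested compounds plus 3 SD, computed per campaign excluding outliers beyond control limits, cut at about 13% in these data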
Target sequence (P49862 whole entry, looked up): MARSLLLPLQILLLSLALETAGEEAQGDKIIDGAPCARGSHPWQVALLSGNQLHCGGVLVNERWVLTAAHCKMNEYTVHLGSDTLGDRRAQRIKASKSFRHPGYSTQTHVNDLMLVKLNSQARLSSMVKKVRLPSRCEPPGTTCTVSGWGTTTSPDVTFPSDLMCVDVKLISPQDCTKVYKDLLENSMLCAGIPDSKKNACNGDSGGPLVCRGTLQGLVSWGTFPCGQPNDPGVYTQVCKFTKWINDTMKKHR
procasp7 counter = counter-screen for procaspase-3 activators: activators of human procaspase-7. recombinant procaspase-7, Ac-DEVD-pNA absorbance 405 nm; D23A/D198A/D206A triple mutant, cannot self-cleave; scale: DMSO 0, 5 µM enzyme 100. activation, % at 8.5 µM. hit rate 0.093% among 330,000. AID 463210;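 active = percent activation above the screen-wide mean plus 3 SD, cut at about 25% in these data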
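Assay system: Uncleavable procaspase-7 mutant enzyme; Input: 2 µM procaspase-7 mutant as dispensed; Also added: DEVD-pNA substrate; Medium: Zinc-free HEPES pH 7.4 with 300 mM NaCl, 0.01% Triton X-100; Timing: 1 h compound preincubation, 2 h substrate cleavage, 25 °C; Measured by: Epi-absorbance of released pNA at 405 nm, two timepoints.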
proCasp3 act = activators of human procaspase-3 | recombinant procaspase-3 D3A, Ac-DEVD-pNA absorbance 405 nm | activation, % at 8.5 µM | P42574 | AID 463141 | hit rate 0.11% among 330,000;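 active = activation above the mean of all tested compounds plus 3 SD, cut at about 21% in these data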;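 also: 0% = DMSO alone and 100% = DMSO wells spiked with extra 5 µM PC-3 D3A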
Target sequence (P42574 whole entry D9A/D28A/D175A): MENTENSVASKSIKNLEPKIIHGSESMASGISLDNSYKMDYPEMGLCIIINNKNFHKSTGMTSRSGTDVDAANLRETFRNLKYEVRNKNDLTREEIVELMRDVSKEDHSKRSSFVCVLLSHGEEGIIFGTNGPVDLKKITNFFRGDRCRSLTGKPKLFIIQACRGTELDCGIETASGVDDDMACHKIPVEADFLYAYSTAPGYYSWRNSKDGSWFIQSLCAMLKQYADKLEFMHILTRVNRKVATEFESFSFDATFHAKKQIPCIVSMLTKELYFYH
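System: Procaspase-3 D3A mutant. Medium: Zinc-free 300 mM NaCl, 50 mM HEPES, 0.01% Triton X-100. Schedule: 1 h preincubation plus 2 h reaction at 25 °C. Measured by: 405 nm absorbance of p-nitroaniline, reads at 0 and 120 min. Read-out: percent activation relative to control range.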
KLK7 act conf = proKLK7 activation, confirmation; shares compounds with proKLK7 act; purified proKLK7, EDANS-DABCYL substrate fluorescence; scaled: vehicle 0, mature enzyme 100; activation, % at 7 µM; hit rate 68% among 3,200; AID 686949;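 active = activation, as change over the incubation, above the mean of all tested compounds plus 3 SD, cut at about 13% in these data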
EDANS interfere = fluorescence interference counter-screen for KLK7 activators. EDANS-DABCYL substrate fluorescence interference, no enzyme, 4 h; solvent 0%, active enzyme control 100%. shares compounds with proKLK7 act. AID 686952. activation, % at 7 µM. hit rate 80% among 3,200;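 active = activation above the all-compound mean plus 3 SD, ignoring values outside control-based bounds, cut at about 4.8% in these data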;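 also: value is the 4 h activation minus the activation read at time zero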
EDANS interf = optically interferes with EDANS-DABCYL fluorescence, kallikrein-7 activator counter-screen. EC50, µM. EDANS-DABCYL peptide fluorescence interference, no enzyme. hit rate 20% among 250. shares compounds with proKLK7 act;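 active = compounds that raise the fluorescence signal in this interference counterscreen, with EC50 at or below 10 µM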;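 also: intact quenched peptide substrate alone read at 355 nm excitation and 520 nm emission; signal is fluorescence gain from T0 to T4 after four hours at room temperature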
Active calls of the source: *. An excerpt weighted towards active compounds, which were near 1.6% of everything screened.

Screening CCN(CC)CCNc1oc(-c2ccccc2)nc1S(=O)(=O)c1ccccc1 returned Neddylation inh inactive, proKLK7 act 0, procasp7 counter -5 and proCasp3 act 4.
Screening COc1ccc(Cn2nnnc2CN(CCCN2CCOCC2)Cc2cc3cc(OC)ccc3[nH]c2=O)cc1 returned Neddylation inh inactive, proKLK7 act 1, procasp7 counter 8 and proCasp3 act 3.
`Cc1ccc(-c2nc3ccccc3[nH]2)s1` gave proKLK7 act -2, procasp7 counter 0 and proCasp3 act 7.
For Cc1ccc(C(=O)COc2ccc3ccc(=O)oc3c2)cc1 the results were Neddylation inh inactive, proKLK7 act 0, procasp7 counter 11 and proCasp3 act 5.
For Cc1ccc(-n2nc3c(c2NC(=O)c2ccc4c(c2)OCO4)CS(=O)C3)c(C)c1 (stereo not given) the results were Neddylation inh inactive, proKLK7 act 0, procasp7 counter 4 and proCasp3 act -5.
For CCOc1c2ccoc2nc2c(OC)c(OC)ccc12 the results were proKLK7 act 13*, procasp7 counter 0, proCasp3 act 1, KLK7 act conf 9 and EDANS interfere 14*.
N#CC1=C(N)Oc2cc(N)ccc2C1c1ccc(F)cc1F (stereo not given) was read as proKLK7 act 17*, procasp7 counter -24, proCasp3 act -11, KLK7 act conf 13* and EDANS interfere 15*.
CCN1C(=O)c2cccc3c(S(=O)(=O)NCc4ccccn4)ccc1c23 was read as proKLK7 act 53*, procasp7 counter 3, proCasp3 act -3, KLK7 act conf 62* and EDANS interfere 56*.
For O=C1COc2ccccc2C(c2nnnn2-c2ccc3ccccc3c2)N1C1CC1 (stereo not given) the results were proKLK7 act 0.
For Cc1ccc2cc3c(NC(=O)C(C)C)nn(C)c3nc2c1 the results were Neddylation inh inactive, proKLK7 act 15*, procasp7 counter 1, proCasp3 act -4, KLK7 act conf -9 and EDANS interfere -1.
Screening C=CCN1[C@H](C)COc2cc(F)ccc2S1(=O)=O returned proKLK7 act 0.
For Cc1coc2c1c(C)cc1oc(=O)c(CC(=O)NCC(=O)O)c(C)c12 the results were proKLK7 act 16*, KLK7 act conf 57* and EDANS interfere 59*.
COC(=O)c1ccccc1-c1c2ccc(=N)cc-2oc2cc(N)ccc12 was read as Neddylation inh inactive, proKLK7 act 101*, procasp7 counter -1, proCasp3 act -6, KLK7 act conf 65* and EDANS interfere 86*.
For COc1ccc(OC)c(/C=N/NC(=O)CCc2c(C)n[nH]c2C)c1 the results were proKLK7 act 17*, procasp7 counter 4, proCasp3 act 6, KLK7 act conf 32* and EDANS interfere 35*.
For Oc1[nH]c2ccccc2c1N=Nc1ccc(F)cc1 the results were Neddylation inh inactive, proKLK7 act 97*, procasp7 counter 3, proCasp3 act -1, KLK7 act conf 36* and EDANS interfere 56*.
For CC1(C)CC(=O)c2cc(OCC(=O)NCCN3CCOCC3)ccc2O1 the results were proKLK7 act 16*, procasp7 counter 7, proCasp3 act 4, KLK7 act conf 25* and EDANS interfere 26*.
`CN(C)CCNc1ccc2ncn3c4ccc(O)cc4c(=O)c1c23` gave Neddylation inh inactive, proKLK7 act 72*, KLK7 act conf 57* and EDANS interfere 50*.
For COCCN1C=C(C(=O)OC)C(c2ccc(Cl)cc2)C(C(=O)OC)=C1 the results were proKLK7 act 31*, procasp7 counter 1, proCasp3 act 2, KLK7 act conf -71 and EDANS interfere -71.
`Cc1cccn2cc(-c3c[nH]c4ccccc34)nc12` gave proKLK7 act 16*, procasp7 counter -1, proCasp3 act 1, KLK7 act conf 6 and EDANS interfere 2.
`CCc1nnc(NC(=O)c2ccc(COc3ccccc3Cl)o2)s1` gave Neddylation inh inactive, proKLK7 act 1, procasp7 counter 5 and proCasp3 act 1.
For O=C(NCc1cccs1)c1cnn2cccnc12 the results were Neddylation inh inactive, proKLK7 act 2, procasp7 counter 2 and proCasp3 act 6.
Screening COCCCNC(=O)C[C@H]1C[C@H](C(=O)N2CCCCC2)[C@@]2(CCc3ccccc3)c3[nH]c4cc(-c5ccco5)ccc4c3CCN2C1=O returned proKLK7 act 22*, procasp7 counter 9, proCasp3 act -1, KLK7 act conf -27 and EDANS interfere -27.
Screening CCc1cc(=O)oc2cc(OC(C)=O)cc(OC(C)=O)c12 returned Neddylation inh inactive, proKLK7 act 79*, procasp7 counter 10, proCasp3 act 1, KLK7 act conf 486* and EDANS interfere 534*.
For CNc1nc2c(C)cccn2c(=O)c1C=NCc1ccccc1 the results were Neddylation inh inactive, proKLK7 act 1, procasp7 counter 10 and proCasp3 act 4.
For CCN(CC)C(=O)COc1coc(CN2CCN(c3ccccc3F)CC2)cc1=O the results were Neddylation inh inactive, proKLK7 act -1, procasp7 counter 5 and proCasp3 act -2.
`COC(=O)C1=CN(Cc2ccc(OC)c(OC)c2)C=C(C(=O)OC)C1c1cccc(O)c1` gave proKLK7 act 17*, procasp7 counter 2, proCasp3 act -1, KLK7 act conf -55 and EDANS interfere -70.
Brc1ccc(-c2nn3c(-c4ccccn4)nnc3s2)o1 was read as Neddylation inh inactive, proKLK7 act -1, procasp7 counter 0 and proCasp3 act -8.
`C=CCc1c(C)[nH]c2c(OC)cccc2c1=S` gave Neddylation inh inactive, proKLK7 act 29*, procasp7 counter -3, proCasp3 act -5, KLK7 act conf 13* and EDANS interfere 18*.
